Source: ChEMBL document CHEMBL3596157, “Heteroaromatic analogs of the resveratrol analog DMU-212 as potent anti-cancer agents” (2015)

Key:
Type in all cases: functional
CCRF-CEM = assay: Growth inhibition of human CCRF-CEM cells after 48 hrs by SRB assay
Summary of the method: (§1)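 NCI-60 panel screen. Cells exposed for 48 h to five concentrations (10−4, 10−5, 10−6, 10−7 and 10−8 M). Sulforhodamine B optical density is read just before compound addition (time zero) and after 48 h, for both treated and vehicle-control wells. Percent growth is calculated against control. GI50 is the concentration giving a 50% reduction in net cell growth relative to cell numbers on day 0.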

HL-60(TB) = assay: Growth inhibition of human HL-60(TB) cells after 48 hrs by SRB assay; settings: HL-60, 48 h
Summary of the method: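 NCI-60 panel screen: cells were exposed to test agent at five concentrations (10−4, 10−5, 10−6, 10−7 and 10−8 M) for 48 h. Sulforhodamine B optical density was read at time zero and after exposure to compound or vehicle control, and growth percentage versus control was calculated. GI50 was taken as the concentration giving a 50% reduction in net cell growth relative to day 0 cell numbers.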

K562 = assay: Growth inhibition of human K562 cells after 48 hrs by SRB assay; settings: K562, 48 h; summary of the method: as §1
[1] = Growth inhibition of human MOLT4 cells after 48 hrs by SRB assay; settings: MOLT-4, 48 h; summary of the method: as §1
[2] = Growth inhibition of human RPMI8226 cells after 48 hrs by SRB assay; settings: RPMI-8226, 48 h; summary of the method: as §1
SR = assay: Growth inhibition of human SR cells after 48 hrs by SRB assay
Summary of the method: (§2)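 NCI-60 panel cells; preliminary single-dose screen at 10−5 M, then five-dose testing at 10−4 to 10−8 M (tenfold steps) with 48 h exposure. SRB-stained optical density read before compound addition (time zero), after 48 h with compound, and with vehicle control. Percent growth is calculated against control. GI50 is the concentration giving 50% reduction in net growth relative to day-0 cell number.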

A549 = assay: Growth inhibition of human A549/ATCC cells after 48 hrs by SRB assay; settings: A549, 48 h; summary of the method: as §1
HOP-62 = assay: Growth inhibition of human HOP62 cells after 48 hrs by SRB assay; settings: HOP-62, 48 h; summary of the method: as §1
[3] = Growth inhibition of human HOP92 cells after 48 hrs by SRB assay; settings: HOP-92, 48 h; summary of the method: as §1
NCI-H226 = assay: Growth inhibition of human NCI-H226 cells after 48 hrs by SRB assay; settings: NCI-H226, 48 h; summary of the method: as §1
NCI-H23 = assay: Growth inhibition of human NCI-H23 cells after 48 hrs by SRB assay; settings: NCI-H23, 48 h; summary of the method: as §1
NCI-H322M = assay: Growth inhibition of human NCI-H322M cells after 48 hrs by SRB assay; summary of the method: as §1
NCI-H460 = assay: Growth inhibition of human NCI-H460 cells after 48 hrs by SRB assay; settings: NCI-H460, 48 h; summary of the method: as §1
NCI-H522 = assay: Growth inhibition of human NCI-H522 cells after 48 hrs by SRB assay; settings: NCI-H522, 48 h; summary of the method: as §1
[4] = Growth inhibition of human COLO205 cells after 48 hrs by SRB assay; settings: COLO 205, 48 h; summary of the method: as §1
[5] = Growth inhibition of human HCC2998 cells after 48 hrs by SRB assay; settings: HCC 2998, 48 h; summary of the method: as §1
HCT-116 = assay: Growth inhibition of human HCT116 cells after 48 hrs by SRB assay; settings: HCT-116, 48 h; summary of the method: as §1
HCT-15 = assay: Growth inhibition of human HCT15 cells after 48 hrs by SRB assay; settings: HCT-15, 48 h; summary of the method: as §1
HT-29 = assay: Growth inhibition of human HT-29 cells after 48 hrs by SRB assay; settings: HT-29, 48 h; summary of the method: as §1
KM12 = assay: Growth inhibition of human KM12 cells after 48 hrs by SRB assay; settings: KM12, 48 h; summary of the method: as §1
SW-620 = assay: Growth inhibition of human SW620 cells after 48 hrs by SRB assay; settings: SW-620, 48 h; summary of the method: as §2
SF-268 = assay: Growth inhibition of human SF268 cells after 48 hrs by SRB assay; settings: SF-268, 48 h; summary of the method: as §1
[6] = Growth inhibition of human SF295 cells after 48 hrs by SRB assay; settings: SF-295, 48 h; summary of the method: as §1
[7] = Growth inhibition of human SF539 cells after 48 hrs by SRB assay; settings: SF-539, 48 h; summary of the method: as §1
SNB-19 = assay: Growth inhibition of human SNB19 cells after 48 hrs by SRB assay; settings: SNB-19, 48 h; summary of the method: as §1
SNB-75 = assay: Growth inhibition of human SNB75 cells after 48 hrs by SRB assay; settings: SNB-75, 48 h; summary of the method: as §2
U-251 = assay: Growth inhibition of human U251 cells after 48 hrs by SRB assay; settings: U-251, 48 h; summary of the method: as §2
[8] = Growth inhibition of human LOXIMVI cells after 48 hrs by SRB assay; settings: LOX IMVI; summary of the method: as §1
Malme-3M = assay: Growth inhibition of human MALME-3M cells after 48 hrs by SRB assay; summary of the method: as §1
M14 = assay: Growth inhibition of human M14 cells after 48 hrs by SRB assay; settings: M14, 48 h; summary of the method: as §1
MDA-MB-435 = assay: Growth inhibition of human MDA-MB-435 cells after 48 hrs by SRB assay; settings: MDA-MB-435, 48 h; summary of the method: as §1
SK-MEL-2 = assay: Growth inhibition of human SK-MEL-2 cells after 48 hrs by SRB assay; settings: SK-MEL-2, 48 h; summary of the method: as §1
SK-MEL-28 = assay: Growth inhibition of human SK-MEL-28 cells after 48 hrs by SRB assay; settings: SK-MEL-28, 48 h; summary of the method: as §1
SK-MEL-5 = assay: Growth inhibition of human SK-MEL-5 cells after 48 hrs by SRB assay; settings: SK-MEL-5, 48 h; summary of the method: as §1
UACC-257 = assay: Growth inhibition of human UACC257 cells after 48 hrs by SRB assay; settings: UACC-257, 48 h; summary of the method: as §2
UACC-62 = assay: Growth inhibition of human UACC62 cells after 48 hrs by SRB assay; settings: UACC-62, 48 h; summary of the method: as §2
IGROV-1 = assay: Growth inhibition of human IGROV1 cells after 48 hrs by SRB assay; settings: IGROV-1, 48 h; summary of the method: as §1
OVCAR-3 = assay: Growth inhibition of human OVCAR3 cells after 48 hrs by SRB assay; settings: OVCAR-3, 48 h; summary of the method: as §1
OVCAR-4 = assay: Growth inhibition of human OVCAR4 cells after 48 hrs by SRB assay; settings: OVCAR-4, 48 h; summary of the method: as §1
OVCAR-5 = assay: Growth inhibition of human OVCAR5 cells after 48 hrs by SRB assay; settings: OVCAR-5, 48 h; summary of the method: as §1
OVCAR-8 = assay: Growth inhibition of human OVCAR8 cells after 48 hrs by SRB assay; settings: OVCAR-8, 48 h; summary of the method: as §1
[9] = Growth inhibition of human NCI-ADR-RES cells after 48 hrs by SRB assay; summary of the method: as §1
SK-OV-3 = assay: Growth inhibition of human SKOV3 cells after 48 hrs by SRB assay; settings: SK-OV-3, 48 h; summary of the method: as §1
786-0 = assay: Growth inhibition of human 786-0 cells after 48 hrs by SRB assay; settings: 786-0, 48 h; summary of the method: as §1
A498 = assay: Growth inhibition of human A498 cells after 48 hrs by SRB assay; settings: A498, 48 h; summary of the method: as §1
ACHN = assay: Growth inhibition of human ACHN cells after 48 hrs by SRB assay; summary of the method: as §1
CAKI-1 = assay: Growth inhibition of human Caki1 cells after 48 hrs by SRB assay; settings: CAKI-1, 48 h; summary of the method: as §1
[10] = Growth inhibition of human RXF393 cells after 48 hrs by SRB assay; settings: RXF 393, 48 h; summary of the method: as §1
SN12C = assay: Growth inhibition of human SN12C cells after 48 hrs by SRB assay; summary of the method: as §1
TK-10 = assay: Growth inhibition of human TK10 cells after 48 hrs by SRB assay; settings: TK-10, 48 h; summary of the method: as §2
UO-31 = assay: Growth inhibition of human UO31 cells after 48 hrs by SRB assay; settings: UO-31, 48 h; summary of the method: as §2
PC-3 = assay: Growth inhibition of human PC3 cells after 48 hrs by SRB assay; settings: PC-3, 48 h; summary of the method: as §1
DU-145 = assay: Growth inhibition of human DU145 cells after 48 hrs by SRB assay; settings: DU-145, 48 h; summary of the method: as §1
MCF7 = assay: Growth inhibition of human MCF7 cells after 48 hrs by SRB assay; settings: MCF7, 48 h; summary of the method: as §1
MDA-MB-231 = assay: Growth inhibition of human MDA-MB-231/ATCC cells after 48 hrs by SRB assay; settings: MDA-MB-231, 48 h; summary of the method: as §1
[11] = Growth inhibition of human Hs578T cells after 48 hrs by SRB assay; settings: Hs-578T; summary of the method: as §1
[12] = Growth inhibition of human BT549 cells after 48 hrs by SRB assay; settings: BT-549, 48 h; summary of the method: as §1
T47D = assay: Growth inhibition of human T47D cells after 48 hrs by SRB assay; summary of the method: as §2
MDA-MB-468 = assay: Growth inhibition of human MDA-MB-468 cells after 48 hrs by SRB assay; settings: MDA-MB-468, 48 h; summary of the method: as §1

COc1cc(/C=C/c2cc3ccccc3o2)cc(OC)c1OC
GI50 (CCRF-CEM): 425 nM
GI50 (HL-60(TB)): 356 nM
GI50 (K562): 267 nM
GI50 [1]: 852 nM
GI50 [2]: 700 nM
GI50 (SR): 94 nM
GI50 (A549): 615 nM
GI50 (HOP-62): 775 nM
GI50 [3]: 170 nM
GI50 (NCI-H226): 1100 nM
GI50 (NCI-H23): 3090 nM
GI50 (NCI-H322M): 15900 nM
GI50 (NCI-H460): 416 nM
GI50 (NCI-H522): 436 nM
GI50 [4]: 406 nM
GI50 [5]: 334 nM
GI50 (HCT-116): 522 nM
GI50 (HCT-15): 402 nM
GI50 (HT-29): 375 nM
GI50 (KM12): 508 nM
GI50 (SW-620): 444 nM
GI50 (SF-268): 861 nM
GI50 [6]: 356 nM
GI50 [7]: 273 nM
GI50 (SNB-19): 584 nM
GI50 (SNB-75): 475 nM
GI50 (U-251): 668 nM
GI50 [8]: 895 nM
GI50 (Malme-3M): 413 nM
GI50 (M14): 479 nM
GI50 (MDA-MB-435): 78 nM
GI50 (SK-MEL-2): 767 nM
GI50 (SK-MEL-28): 837 nM
GI50 (SK-MEL-5): 345 nM
GI50 (UACC-257): 16400 nM
GI50 (UACC-62): 507 nM
GI50 (IGROV-1): 807 nM
GI50 (OVCAR-3): 429 nM
GI50 (OVCAR-4): 1150 nM
GI50 (OVCAR-5): 2940 nM
GI50 (OVCAR-8): 2050 nM
GI50 [9]: 511 nM
GI50 (SK-OV-3): 656 nM
GI50 (786-0): 850 nM
GI50 (A498): 408 nM
GI50 (ACHN): 863 nM
GI50 (CAKI-1): 580 nM
GI50 [10]: 329 nM
GI50 (SN12C): 4090 nM
GI50 (TK-10): 8460 nM
GI50 (UO-31): 1150 nM
GI50 (PC-3): 524 nM
GI50 (DU-145): 1860 nM
GI50 (MCF7): 373 nM
GI50 (MDA-MB-231): 1170 nM
GI50 [11]: 499 nM
GI50 [12]: 1090 nM
GI50 (T47D): 693 nM
GI50 (MDA-MB-468): 662 nM
